Measured values: article PMC6690775 (FEBS letters, 2019)
Like-named read-outs stand apart in the source and are kept apart here.

Key:
mortalin-NBD [1] = biological target: T1, mortalin-NBD (Homo sapiens, UniProt P38646); test: ITC binding of modified ADP analogues to mortalin-NBD; conditions: for ΔΗ: binding enthalpy change; for ΔS: binding entropy change
Hsc70-NBD [2] = biological target: T2, Hsc70-NBD (Homo sapiens, UniProt P11142); test: ITC binding of modified ADP analogues to Hsc70-NBD; conditions: for ΔΗ: binding enthalpy change; for ΔS: binding entropy change
T2 sequence (P11142 1-385): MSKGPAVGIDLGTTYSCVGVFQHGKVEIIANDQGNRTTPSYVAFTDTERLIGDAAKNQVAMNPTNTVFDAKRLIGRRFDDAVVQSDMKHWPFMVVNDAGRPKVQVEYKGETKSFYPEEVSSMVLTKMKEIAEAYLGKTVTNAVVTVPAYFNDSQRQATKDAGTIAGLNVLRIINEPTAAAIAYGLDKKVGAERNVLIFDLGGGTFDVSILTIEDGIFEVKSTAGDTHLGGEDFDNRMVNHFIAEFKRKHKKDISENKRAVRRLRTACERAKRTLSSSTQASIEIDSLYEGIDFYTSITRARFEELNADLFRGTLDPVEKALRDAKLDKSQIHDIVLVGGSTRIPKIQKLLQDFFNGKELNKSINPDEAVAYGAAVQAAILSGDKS

Hsp70-NBD [3] = biological target: T3, Hsp70-NBD (Homo sapiens, UniProt P0DMV8); test: ITC binding of modified ADP analogues to Hsp70-NBD; conditions: for ΔΗ: binding enthalpy change; for ΔS: binding entropy change
T3 sequence (P0DMV8 1-381): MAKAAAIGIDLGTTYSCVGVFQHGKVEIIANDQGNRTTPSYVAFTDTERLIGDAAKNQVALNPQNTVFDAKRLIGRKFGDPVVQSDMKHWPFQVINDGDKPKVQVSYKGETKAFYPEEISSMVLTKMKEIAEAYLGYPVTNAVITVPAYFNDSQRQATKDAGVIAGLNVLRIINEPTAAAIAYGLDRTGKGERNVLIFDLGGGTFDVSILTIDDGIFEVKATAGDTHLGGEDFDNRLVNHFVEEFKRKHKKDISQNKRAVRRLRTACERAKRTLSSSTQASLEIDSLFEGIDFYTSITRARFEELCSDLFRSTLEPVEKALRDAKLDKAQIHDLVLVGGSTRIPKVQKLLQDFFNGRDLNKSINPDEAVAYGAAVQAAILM

mortalin-NBD [4] = biological target: T1, mortalin-NBD; test: Competitive inhibition of ATPase activity; type: biochemical; conditions: for inhibition of ATP hydrolysis of mortalin-NBD (in words): compared with ADP
In short: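 Human mortalin-NBD (residues 52–431) was expressed in E. coli Rosetta2(DE3) with a TEV-cleaved His6 tag, then purified by Ni, size-exclusion and Blue columns. Enzyme in binding buffer (HEPES pH 7.8, MgCl2, KCl) was mixed with PNP/MESG and inhibitor at 0–3 mM. ATP was added to 50 μM final, and A360 was read every minute for 60 min at 25 °C, in triplicate, minus no-enzyme control. IC50 came from a one-site logIC50 fit. Kiapp came from a Morrison fit constrained by Et 1 μM, ATP 50 μM and a previously determined KM.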

Hsc70-NBD [5] = biological target: T2, Hsc70-NBD; test: Competitive inhibition of ATPase activity; type: biochemical
In short: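 PNP/MESG coupling (0.2 U, 0.2 μM, 10 min, 25 °C); ATP at 50 μM final started reaction; A360 read each minute for 60 min, 25 °C; triplicates minus no-enzyme control. IC50 from one-site logIC50 fit of fractional activity; Kiapp from Morrison fit constrained by prior KM.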

Hsp70-NBD [6] = biological target: T3, Hsp70-NBD; test: Competitive inhibition of ATPase activity; type: biochemical
In short: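 Human Hsp70-NBD (residues 1–381) was expressed in E. coli Rosetta2(DE3) with a TEV-cleaved His6 tag and purified by Ni, size-exclusion and Blue columns. Phosphate release (EnzChek; PNP 0.2 U, MESG 0.2 μM) was measured with inhibitor at 0–3 mM and ATP 50 μM final. A360 was read each minute for 60 min at 25 °C in triplicate, minus no-enzyme control. IC50 came from a one-site logIC50 fit of fractional activity; Kiapp came from a Morrison fit of V0.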

mortalin-NBD [7] = biological target: T1, mortalin-NBD; conditions: previously reported; cited from earlier work
[8] = mortalin-NBD, ITC Kd relative to ADP
[9] = read-out: KIapp, mortalin-NBD 1 μM, ATP 50 μM, 25 °C, Morrison fit

T1 sequence (P38646 52-431): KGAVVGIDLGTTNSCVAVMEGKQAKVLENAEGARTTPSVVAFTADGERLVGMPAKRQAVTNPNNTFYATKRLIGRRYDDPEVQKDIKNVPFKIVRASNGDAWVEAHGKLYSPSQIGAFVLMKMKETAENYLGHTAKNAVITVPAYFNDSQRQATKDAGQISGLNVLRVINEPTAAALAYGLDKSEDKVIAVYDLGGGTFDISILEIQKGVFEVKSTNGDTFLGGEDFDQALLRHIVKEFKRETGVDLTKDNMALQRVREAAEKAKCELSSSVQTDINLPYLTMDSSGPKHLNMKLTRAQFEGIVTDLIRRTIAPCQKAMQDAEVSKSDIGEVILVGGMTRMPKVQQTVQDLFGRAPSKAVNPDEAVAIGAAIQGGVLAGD

Row | Compound | Kd (Hsc70-NBD [2]) [µM] | ΔΗ (Hsc70-NBD [2]; ITC, 25 °C, Hsc70-NBD) [kJ/mol] | ΔS (Hsc70-NBD [2]; ITC, 25 °C, Hsc70-NBD) [J/mol·K] | Kd (Hsp70-NBD [3]) [µM] | ΔΗ (Hsp70-NBD [3]; ITC, 25 °C, Hsp70-NBD) [kJ/mol] | ΔS (Hsp70-NBD [3]; ITC, 25 °C, Hsp70-NBD) [J/mol·K] | IC50 (Hsc70-NBD [5]) [µM] | Ki (Hsc70-NBD [5]) [µM] | IC50 (Hsp70-NBD [6]) [µM] | Ki (Hsp70-NBD [6]) [µM] | ΔΗ (mortalin-NBD [1]; ITC, 25 °C, mortalin-NBD) [kJ/mol] | ΔS (mortalin-NBD [1]; ITC, 25 °C, mortalin-NBD) [J/mol·K] | affinity tighter than ADP (mortalin-NBD [1]; [8]) | inhibition of ATP hydrolysis of mortalin-NBD (in words) (mortalin-NBD [4]) | Kd (mortalin-NBD [1]) [µM] | IC50 (mortalin-NBD [4]) [µM] | Ki (mortalin-NBD [4]) [µM] | further results
1 | Nc1nc(Cl)nc2c1ncn2[C@@H]1O[C@H](COP(=O)(O)OP(=O)(O)O)[C@@H](O)[C@H]1O [2-Cl ADP] |  |  |  |  |  |  |  |  |  |  | -19.0 ± 0.721 | 45.4 ± 3.04 | ~ 3 fold | more effectively compared to ADP |  |  |  | Kd (mortalin-NBD [1]; ITC, 25 °C, mortalin-NBD): 1.77 µM; binding to Hsc70-NBD (in words) (Hsc70-NBD [2]; ITC): did not yield data that could be fitted; binding to Hsp70-NBD (in words) (Hsp70-NBD [3]; ITC): did not yield data that could be fitted; Ki (mortalin-NBD [4]; [9]): 45.1 ± 2.42 µM; inhibition of Hsc70-NBD (in words) (Hsc70-NBD [5]): no reliably demonstrable inhibition; inhibition of Hsp70-NBD (in words) (Hsp70-NBD [6]): no reliably demonstrable inhibition
2 | CSc1nc(N)c2ncn([C@@H]3O[C@H](COP(=O)(O)OP(=O)(O)O)[C@@H](O)[C@H]3O)c2n1 [2-MeS ADP, 2-methylthio-adenosine-5’-diphosphate] |  |  |  |  |  |  |  |  |  |  | -12.4 ± 3.62 | 54.5 ± 16.5 |  |  | 9.81 | 902 | 523 ± 98.3 | decrease in affinity compared to ADP (mortalin-NBD [1]; [8]): ~2 fold; binding to Hsc70-NBD (in words) (Hsc70-NBD [2]; ITC): did not yield data that could be fitted; binding to Hsp70-NBD (in words) (Hsp70-NBD [3]; ITC): did not yield data that could be fitted; inhibition of Hsc70-NBD (in words) (Hsc70-NBD [5]): no reliably demonstrable inhibition; inhibition of Hsp70-NBD (in words) (Hsp70-NBD [6]): no reliably demonstrable inhibition
3 | Cc1cccc(CNc2ncnc3c2ncn3[C@@H]2O[C@H](COP(=O)(O)OP(=O)(O)O)[C@@H](O)[C@H]2O)c1 [6-(3-MeBn) ADP, N6-(3-methylbenzyl)adenosine-5’-diphosphate] | 3.35 | -42.78 ± 3.79 | −41.10 ± 12.94 | 0.252 | -20.03 ± 0.94 | 58.44 ± 3.96 | 8040 | 682 ± 179 | 1870 | 1300 ± 148 | -13.1 ± 0.228 | 50.2 ± 1.73 |  |  | 11.4 | 1430 | 675 ± 99.4 | 
4 | O=P(O)(O)OP(=O)(O)OC[C@H]1O[C@@H](n2cnc3c(NCc4ccco4)ncnc32)[C@H](O)[C@@H]1O [6-Fu ADP, N6-furfuryladenosine-5’-diphosphate] | 8.7 | -22.83 ± 2.15 | 19.22 ± 5.06 | 4.27 | -10.02 ± 2.35 | 68.77 ± 8.28 | 6780 | 723 ± 179 | 3240 | 1860 ± 172 | -21.1 ± 1.16 | 28.7 ± 6.85 |  |  | 5.84 | 558 | 565 ± 49.6 | 

Now from value to compound, other results behind:

Row | Kd (Hsc70-NBD [2]) [µM] | ΔΗ (Hsc70-NBD [2]; ITC, 25 °C, Hsc70-NBD) [kJ/mol] | ΔS (Hsc70-NBD [2]; ITC, 25 °C, Hsc70-NBD) [J/mol·K] | Kd (Hsp70-NBD [3]) [µM] | ΔΗ (Hsp70-NBD [3]; ITC, 25 °C, Hsp70-NBD) [kJ/mol] | ΔS (Hsp70-NBD [3]; ITC, 25 °C, Hsp70-NBD) [J/mol·K] | IC50 (Hsc70-NBD [5]) [µM] | Ki (Hsc70-NBD [5]) [µM] | IC50 (Hsp70-NBD [6]) [µM] | Ki (Hsp70-NBD [6]) [µM] | Compound | ΔΗ (mortalin-NBD [1]; ITC, 25 °C, mortalin-NBD) [kJ/mol] | ΔS (mortalin-NBD [1]; ITC, 25 °C, mortalin-NBD) [J/mol·K] | affinity tighter than ADP (mortalin-NBD [1]; [8]) | inhibition of ATP hydrolysis of mortalin-NBD (in words) (mortalin-NBD [4]) | Kd (mortalin-NBD [1]) [µM] | IC50 (mortalin-NBD [4]) [µM] | Ki (mortalin-NBD [4]) [µM] | further results
5 | 0.159 | -17.06 ± 0.27 | 72.13 ± 2.77 | 2.16 | -16.49 ± 4.25 | 53.04 ± 14.20 | 1470 | 295 ± 67.2 | 2330 | 1610 ± 137 | O=P(O)(O)OP(=O)(O)OC[C@H]1O[C@@H](n2cnc3c(NCc4ccccc4)ncnc32)[C@H](O)[C@@H]1O [6-Bn ADP, N6-benzyladenosine-5’-diphosphate] | -12.5 ± 3.51 | 61.8 ± 12.1 | ~ 1.5 fold | more effectively compared to ADP | 3.52 | 119 | 86.5 ± 10.3 | 
6 | 0.237 | -18.06 ± 0.09 | 65.31 ± 1.22 | 0.143 | -45.20 ± 0.87 | −22.97 ± 3.25 | 2100 | 445 ± 101 | 3120 | 1160 ± 189 | O=P(O)(O)OP(=O)(O)OC[C@H]1O[C@@H](n2cnc3c(NCCc4ccccc4)ncnc32)[C@H](O)[C@@H]1O [6-PheEt ADP, N6-(2-phenylethyl)adenosine-5’-diphosphate] | -33.9 ± 2.07 | −10.4 ± 5.17 | ~ 1.25 fold | more effectively compared to ADP | 4.19 | 173 | 97.3 ± 9.96 | 
7 | 0.357 | -25.13 ± 2.35 | 37.74 ± 7.36 | 0.199 | -20.78 ± 0.61 | 57.67 ± 0.64 | 2230 | 622 ± 183 | 2490 | 1240 ± 164 | O=P(O)(O)OP(=O)(O)OC[C@H]1O[C@@H](n2cnc3c(NC4CCCCC4)ncnc32)[C@H](O)[C@@H]1O [6-cHe ADP, N6-cyclohexyladenosine-5’-diphosphate] | -22.09 ± 0.29 | 18.84 ± 0.87 |  | weakest inhibition | 14.1 | 1600 | 733 ± 82.1 | 
8 |  | -30.79 ± 0.09 | 34.19 ± 1.55 |  | -23.98 ± 0.85 | 60.54 ± 3.65 |  |  |  |  | Nc1ncnc2c1ncn2[C@@H]1O[C@H](COP(=O)(O)OP(=O)(O)O)[C@@H](O)[C@H]1O [ADP, reference compound] | -27.3 ± 1.29 | 9.36 ± 4.48 |  |  |  |  |  | Kd (Hsc70-NBD [2]; ITC, 25 °C, Hsc70-NBD): 0.0665 µM; Kd (Hsp70-NBD [3]; ITC, 25 °C, Hsp70-NBD): 0.0435 µM; Ki (mortalin-NBD [4]; [9]): 353 ± 36.2 µM; log IC50 (Hsc70-NBD [5]; Hsc70-NBD, ATP 50 μM, one-site logIC50 fit): 2.734 ± 0.117; Ki (Hsc70-NBD [5]; read-out: KIapp, Hsc70-NBD, ATP 50 μM, Morrison fit, ~ denotes ambiguous data): 239 ± 32.2 µM; log IC50 (Hsp70-NBD [6]; Hsp70-NBD, ATP 50 μM, one-site logIC50 fit): 2.697 ± 0.091; Ki (Hsp70-NBD [6]; read-out: KIapp, Hsp70-NBD, ATP 50 μM, Morrison fit, ~ denotes ambiguous data): 440 ± 47.8 µM; Kd (mortalin-NBD [7]): 5.3 ± 0.106 µM
